# CHOP inh: blocks CHOP induction under ER stress; inhibition, % at 10 µM; CHO-K1 CHOP-promoter luciferase, tunicamycin-induced, 15-18 h; 220,000 compounds, 3.8% hits;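 active = compounds that reduced the stress-induced luciferase reporter signal by more than about 70% of percent inhibition, limit read from the data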;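 note: 0% = tunicamycin plus vehicle and 100% = wells without tunicamycin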
# Tb MetRS inh: blocks T. brucei methionyl-tRNA synthetase activity | purified T. brucei MetRS, ATP depletion, Kinase-Glo luminescence | inhibition, % at 11.9 µM | 360,000 compounds, 0.4% hits;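 active = inhibition above a per-plate cutoff of the control wells' mean inhibition plus 3 SD, cut at about 5.5% in these data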;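 note: 0% = DMSO wells median and 100% = median of wells with control inhibitor compound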
#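 Measured by: Kinase-Glo luciferase luminescence reporting remaining unconsumed ATP. Material: purified T. brucei MetRS enzyme. Doses: 11.9 µM compound single dose, 0.9% DMSO. Medium: HEPES buffer containing pyrophosphatase, BSA, spermine, DTT. Times: 15 min preincubation, 2 h reaction, all 25 °C. Reagent: methionine, ATP and bulk E. coli tRNA.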
# CHOP UPR activ: activators of apoptotic arm of unfolded protein response (CHOP). AID 449763. CHO-CHOP luciferase reporter, UPR activation, luminescence; percent of tunicamycin response over DMSO baseline. activation, % at 10 µM. 330,000 compounds, 0.34% hits;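 active = at 10 µM dose, activation of 40% or more, normalized to positive control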;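 note: 100% = tunicamycin at 10 µg/mL and 0% = DMSO alone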
#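 Assay system: CHO-CHOP cells, stable luciferase reporter of PERK-eIF2a-CHOP signalling / Buffer or medium: F12 plus 10% serum / Compound dosing: one dose, 10 µM in 0.5% DMSO / Times: 6 h compound treatment, 37 °C / Technique: luciferase luminescence / Read-out: % reporter activation, DMSO baseline versus tunicamycin full activation / Benchmarks: tunicamycin and DMSO controls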
# V-ATPase pH: alters yeast V-ATPase proton transport; AID 504577; 350,000 compounds, 0.37% hits; response, % at 10 µM; S. cerevisiae, pHLuorin cytosolic pH fluorescence; in the data active = response mostly above about 7.3%, no sharp cut-off; inactive = mostly below about 5.4%; note: actives read high
# XBP1 UPR activ: activators of adaptive arm of unfolded protein response (XBP1); 330,000 compounds, 0.33% hits; activation, % at 20 µM; CHO-XBP1 luciferase reporter, IRE1-XBP1 UPR activation, luminescence; percent of tunicamycin response, DMSO as zero;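 active = versus positive control, 20 µM dose yields 30% or more activation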;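 note: 100% = tunicamycin at 10 µg/mL and 0% = DMSO only wells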
#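 incubation = overnight seeding at 37 °C, 6 h compound treatment at 37 °C | assay system = CHO-XBP1 cells stably carrying IRE1-XBP1-driven luciferase reporter | input = 1000 cells per well | detection = luciferase luminescence | dosing = single point, 20 µM final compound, 1% DMSO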
# TbMetRS confirm: Trypanosoma brucei MetRS inhibition confirmed. T. brucei MetRS enzyme, luminescence (ATP depletion). AID 624412. inhibition, % at 11.9 µM. shares compounds with Tb MetRS inh. 1,400 compounds, 93% hits; in the data active = inhibition above about 7%
# Jurkat cytotox: Jurkat T cell cytotoxicity for MetRS hits. shares compounds with Tb MetRS inh. Jurkat cells viability, ATP luminescence. inhibition, % at 8.3 µM. 1,400 compounds, 12% hits. AID 624413; in the data active = inhibition above about 15%;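 note: 0% = vehicle and 100% = reference inhibitor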
# TbMetRS FP orth: inhibits T. brucei methionyl tRNA synthetase in orthogonal FP test | purified T. brucei MetRS, fluorescence polarization | shares compounds with Tb MetRS inh | AID 651607 | inhibition, % at 11.9 µM | 1,400 compounds, 44% hits; in the data active = inhibition above about 17%;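 note: 0% = vehicle wells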
# * marks the source's active call; other numbers are inactive results; . = no result given. This excerpt belongs to a sample that is enriched for hits.
SMILES,CHOP inh,Tb MetRS inh,CHOP UPR activ,V-ATPase pH,XBP1 UPR activ,TbMetRS confirm,Jurkat cytotox,TbMetRS FP orth
Nc1ccc2oc(-c3ccccc3Cl)nc2c1,39.4,-0.6,-1.1,1.9,-1.4,.,.,.
CCOC(=O)/C(=C/C=C1\Sc2ccccc2N1CC)C(C)=O,29.9,-1.1,0.8,1.1,3.7,.,.,.
Cc1cc(Cl)ccc1OCCCC(=O)NCCc1nnc2ccccn12,.,7.2*,0.0,2.2,-4.9,13.8*,-4.0,5.4
Cc1cc(NC(=O)CSc2nc(-c3ccco3)cc(C(F)(F)F)n2)no1,.,-2.9,-1.4,2.7,22.9,.,.,.
Nc1cc(C(=O)OCC(=O)NCCNC(=O)COC(=O)c2ccc(Cl)c(N)c2)ccc1Cl,.,11.4*,2.3,1.5,0.8,30.4*,-1.9,7.9
CC(O)C(NS(=O)(=O)c1ccc2ccccc2c1)C(=O)OCC(=O)Nc1ccccc1OC(F)F (stereo not drawn),.,-0.5,.,-4.4,.,.,.,.
Cc1ccc(Nc2nc3ccccc3[nH]2)nc1,-42.6,8.1*,4.0,-2.9,2.6,25.7*,-1.2,13.3
COC1=CC(=O)C(OC)=C(OC)C1=O,.,0.3,.,-0.9,.,.,.,.
O=C(C(=O)N1CC=C(c2ccccc2)CC1)c1c[nH]c2ccccc12,35.7,7.4*,0.3,2.2,-1.3,16.5*,-1.5,9.8
Nc1nnc(COc2ccc(Br)cc2Br)s1,-56.5,21.3*,3.6,-2.2,3.7,42.4*,4.3,20.5*
COc1ccc(CCN2C(=S)N(C)C(=O)C2CC(=O)Nc2ccc(OC)cc2)cc1 (stereo not drawn),27.4,44.1*,-0.3,-0.4,-2.2,62.4*,-4.3,31.0*
CC(CCc1ccccc1)NC(=O)c1ccc(-n2cncn2)c([N+](=O)[O-])c1 (stereo not drawn),.,25.6*,-0.4,-1.9,-3.1,54.9*,5.1,30.7*
COc1cccc(-n2c(SC)nnc2-c2c[nH]c3ccccc23)c1,25.2,12.5*,-0.8,-0.3,-3.0,22.1*,8.0,13.5
Cc1ccc(NC(=O)N2CCCc3ccccc32)cc1C,.,-0.2,4.4,-2.4,-3.1,.,.,.
Cc1ccccc1-c1cccc([C@@H]2C[C@H]3C(CN2)CON3C)c1 (stereo partly drawn),.,-0.7,.,5.1,.,.,.,.
COc1ccc(Cc2nnc(SC)n2-c2ccc(F)cc2)cc1OC,.,-0.2,.,.,.,.,.,.
COc1ccc(-c2nc(CS(=O)(=O)CC(=O)Nc3ccc(Cl)cc3)c(C)o2)cc1,97.5*,12.2*,3.3,2.2,-1.4,34.2*,45.9*,26.0*
O=C(NCc1nc2ccccc2[nH]1)C1=C[C@@H](C2CCCCC2)C[C@@H](OCc2ccc(CO)cc2)O1,25.0,9.0*,0.3,1.0,-1.8,82.1*,1.0,53.9*
CCN(CC)c1ccc(/C=N/NC(=O)Cc2nnc(NC(=O)Nc3ccccc3)s2)cc1,6.4,8.4*,0.0,2.2,-1.2,9.2*,2.7,5.0
CN(C)NC(=S)NC1CCS(=O)(=O)C1 (stereo not drawn),-6.7,-1.6,-1.6,0.7,-1.4,.,.,.
NC(=O)c1ccsc1NC(=O)COC(=O)c1ccccn1,.,-0.3,0.9,1.1,-1.3,.,.,.
O=S(=O)(/C(=C\c1ccc(C(F)(F)F)cc1)c1nc2ccccc2[nH]1)c1ccccc1,.,-0.3,.,5.9,.,.,.,.
CCCCCCCCCC1NC(C(=O)O)Cc2c1[nH]c1ccccc21 (stereo not drawn),.,70.3*,.,0.5,.,93.0*,-5.7,73.6*
c1cncc(CN=C2Nc3ccccc3CS2)c1,42.1,8.6*,2.2,1.3,1.8,16.6*,-3.8,9.0
Cc1ccc(NC(=O)CN(C)C(=O)c2ccc(Cl)c([N+](=O)[O-])c2)cc1,-12.8,35.5*,2.5,-4.3,-2.4,57.6*,1.4,36.9*
SMILES,CHOP inh,Tb MetRS inh,CHOP UPR activ,V-ATPase pH,XBP1 UPR activ,TbMetRS confirm,Jurkat cytotox,TbMetRS FP orth
COC(=O)N/N=C/c1cccs1,-7.6,-0.7,-0.1,-0.2,1.0,.,.,.
O=S(=O)(c1ccccc1)c1nc(Nc2cccc(O)c2)sc1Cl,26.4,10.5*,0.0,-0.8,-2.8,19.6*,18.4*,5.8
Clc1ccc(OCc2nc(-c3ccccn3)no2)c(Br)c1,72.0*,5.8*,-3.0,2.9,-5.0,6.5*,7.9,8.4
COCCN(C(=O)c1csnn1)C(C(=O)NC1CCCCC1)c1ccc(Cl)cc1 (stereo not drawn),.,9.2*,0.6,-2.4,-2.0,2.0,-1.8,-2.2
CCOc1ccc(NC(=O)CSc2nc3ccsc3c(=O)n2Cc2ccc(C(=O)O)cc2)cc1,.,-0.1,.,-1.2,.,.,.,.
O=C(Cn1cncn1)NCc1cc(F)ccc1F,21.7,-0.5,0.4,2.2,-0.1,.,.,.
CC(=O)N1c2ccc(S(=O)(=O)NCCC(=O)Nc3ccc(C)c(Cl)c3)cc2CC1C (stereo not drawn),.,0.4,0.3,3.8,-2.2,.,.,.
NC(=O)c1ccc(NC(=O)COC(=O)C2CCN(S(=O)(=O)c3cccs3)CC2)cc1,.,-0.2,1.4,-1.8,-0.4,.,.,.
O=C(CSc1nc2ncc(Cl)cc2[nH]1)Nc1cccc(F)c1,.,21.2*,0.4,1.5,-3.4,46.6*,2.0,23.0*
Cc1ccc2nc(SCC(=O)Nc3ccc(F)c([N+](=O)[O-])c3)[nH]c2c1,49.7,39.1*,1.9,-4.2,-0.4,49.8*,19.4*,26.6*
O=C(COc1ccc(Br)cc1)Nc1ccc(CN2CCOCC2)cc1,.,-0.4,-1.2,6.0,-4.5,.,.,.
C[C@@H]1CN([C@@H](C)CO)C(=O)CCCn2nncc2CO[C@H]1CN(C)C(=O)Nc1ccccc1F,.,0.1,.,-0.3,.,.,.,.
Nc1ncnc2nc(SCC(=O)Nc3cccc(C(F)(F)F)c3)[nH]c12,.,33.3*,-1.2,5.8,-2.0,56.8*,-3.3,27.6*
Cc1ccccc1C(=O)N(C)[C@H]1C[C@H]2c3[nH]c4ccccc4c3CCN2C(=O)[C@H]1[C@H](C)O,.,31.4*,.,-0.9,.,47.9*,4.2,18.1*
O=C(C(=O)N1CCCc2ccccc21)c1c[nH]c2ccccc12,6.5,8.2*,1.5,-0.5,0.6,12.7*,7.0,2.8
O=C(Nc1cccc(Cl)c1)c1ccc(-n2cncn2)c([N+](=O)[O-])c1,17.4,42.4*,-2.3,6.5,-0.5,65.7*,3.9,36.7*
